Assay results from the array DNA melting data of Ke et al. (doi:10.1101/2024.01.08.574731).

Columns and labels:
[1] = folding enthalpy; higher = less favourable; fluorescence melt of hairpins on a sequencing array, two-state fit; details: sodium 0.088 M
How it was run: (§1)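 Cy3 fluorescence of library hairpins on a sequenced MiSeq flow cell, with annealed Cy3 and quencher oligos, was imaged in 50 mM Na-HEPES pH 8.0, 25 mM NaCl in 2.5 °C steps up to 60 °C. Signals were normalised to pre-quench Cy3 and to control variants. Melting temperature and folding enthalpy came from bootstrapped two-state fits, inverse-variance combined over four replicates. Fitted temperatures were raised by 9.35 °C to match UV melts.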

[2] = melting temperature; fluorescence melt of hairpins on a sequencing array, two-state fit, raised by 9.35 °C to match UV melts; details: sodium 0.088 M
How it was run: as §1

Sequence | folding enthalpy [1] [kcal/mol] | Tm [2] [°C]
GATCTAGCGTTAGATC ((((((....)))))) | -31.1 | 39.7
GATCTAGCTCTAGATC ((((((....)))))) | -33.1 | 45.2
GATCTAGGAAACTAGACC (.(((((....))))).) | -14.8 | 29.3
GATCTAGGAAACTAGGTC ((.((((....)))).)) | -34.3 | 38.6
GATCTAGGAGTAGATC ((((((....)))))) | -30.2 | 40.4
GATCTAGGCATAGATC ((((((....)))))) | -36.9 | 48.8
GATCTAGGCTTAGATC ((((((....)))))) | -38.4 | 46.6
GATCTAGTACTAGATC ((((((....)))))) | -51.4 | 48.7
GATCTAGTATTAGATC ((((((....)))))) | -37.5 | 47.1
GATCTAGTTATAGATC ((((((....)))))) | -33.8 | 48.9
GATCTAGTTTTAGATC ((((((....)))))) | -32.3 | 42.3
GATCTATAATAGATC ((((((...)))))) | -21.8 | 38.3
GATCTATCATAGATC ((((((...)))))) | -28 | 40.1
GATCTATCGATAGATC ((((((....)))))) | -44.3 | 48
GATCTATCGTAGATC ((((((...)))))) | -12.9 | 38.4
GATCTATCGTTAGATC ((((((....)))))) | -19.4 | 37.8
GATCTATCTATAGATC ((((((....)))))) | -38 | 47.4
GATCTATGATTAGATC ((((((....)))))) | -31.9 | 39.8

Sequence | folding enthalpy [1] [kcal/mol] | Tm [2] [°C]
GATCTATGCATAGATC ((((((....)))))) | -43.4 | 49.9
GATCTATGCTTAGATC ((((((....)))))) | -35.8 | 44.5
GATCTATGTCTAGATC ((((((....)))))) | -26.6 | 38.5
GATCTATGTTAGATC ((((((...)))))) | -27.7 | 41.3
GATCTATTCGTAGATC ((((((....)))))) | -33.5 | 44.8
GATCTATTTATAGATC ((((((....)))))) | -48.6 | 51.8
GATCTATTTCTAGATC ((((((....)))))) | -30.2 | 38.9
GATCTATTTTTAGATC ((((((....)))))) | -42.5 | 44.3
GATCTCAAAAGAGATC ((((((....)))))) | -29.8 | 48.5
GATCTCAAACGAGATC ((((((....)))))) | -41.4 | 50.2
GATCTCAACGAGATC ((((((...)))))) | -35.5 | 55.8
GATCTCAAGGGAGATC ((((((....)))))) | -28.6 | 50.8
GATCTCACTCGAGATC ((((((....)))))) | -50.8 | 52.1
GATCTCACTTGAGATC ((((((....)))))) | -39 | 54.1
GATCTCAGAGGAGATC ((((((....)))))) | -32.9 | 50.8
GATCTCAGATGAGATC ((((((....)))))) | -36.3 | 52.5
GATCTCAGTGAGATC ((((((...)))))) | -31.9 | 53.1
GATCTCAGTTGAGATC ((((((....)))))) | -34.5 | 54.2
